According to ChEMBL document CHEMBL1212739, “Clindamycin-induced CovS-mediated regulation of the production of virulent exoproteins streptolysin O, NAD glycohydrolase, and streptokinase in Streptococcus pyogenes” (2010):
The source made the active and inactive calls. No cut-off for these calls is given here.

Tests used:
[1] = test system: Streptococcus pyogenes; experiment: Antibacterial activity against Streptococcus pyogenes D2TY; format: functional
Summary of the method: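 MICs of clindamycin hydrochloride determined for S. pyogenes M1 strain D2TY (STSS clinical isolate) by broth microdilution and by Etest, following CLSI guidelines. Bacteria grown at 37°C without agitation in brain heart infusion broth with 0.3% yeast extract. Resistance breakpoint taken as MIC above 1 μg/ml.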

[2] = test system: Streptococcus pyogenes; experiment: Induction of slo mRNA expression in drug-resistant Streptococcus pyogenes D2TY at 1 ug/ml by Northern blot analysis; format: functional, organism-based
Summary of the method: (§1)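 Cells grown static at 37°C in 5 ml BHI-YE, with 1 μg/ml CLI or none added at inoculation, and harvested at OD660 ≈0.8 (late log). Total RNA was DNase-treated. About 1 μg was run on 1% agarose with 1.1 M formaldehyde and blotted to nylon. Probes were 32P-labeled nga, slo, ska, covS or covR DNA, quantified by autoradiography/bioimaging. Triplicate assays from at least two independent cultures.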

[3] = test system: Streptococcus pyogenes; experiment: Induction of nga mRNA expression in drug-resistant Streptococcus pyogenes D2TY at 1 ug/ml by Northern blot analysis; format: functional, organism-based; summary of the method: as §1
[4] = test system: Streptococcus pyogenes; experiment: Induction of ska mRNA expression in drug-resistant Streptococcus pyogenes D2TY at 1 ug/ml by Northern blot analysis; format: functional, organism-based; summary of the method: as §1
[5] = test system: Streptococcus pyogenes; experiment: Induction of Slo protein production in drug-resistant Streptococcus pyogenes D2TY at 1 ug/ml by Western blot analysis; format: functional, organism-based
Summary of the method: (§2)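 Strain D2TY or its covS knockout, grown from −80°C stock at 37°C without agitation in 5 ml BHI-YE (0.3% yeast extract) containing protease inhibitor E-64, with or without 1 μg/ml CLI. Supernatant proteins run on SDS-PAGE and blotted to PVDF. Rabbit anti-Slo, anti-Nga or anti-Ska (1:2,000) applied for 16 h at room temperature. HRP goat anti-rabbit IgG (1:2,000) used as secondary. Triplicate assays from at least two independent cultures.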

[6] = test system: Streptococcus pyogenes; experiment: Induction of Nga protein production in drug-resistant Streptococcus pyogenes D2TY at 1 ug/ml by Western blot analysis; format: functional, organism-based; summary of the method: as §2
[7] = test system: Streptococcus pyogenes; experiment: Induction of Ska protein production in drug-resistant Streptococcus pyogenes D2TY at 1 ug/ml by Western blot analysis; format: functional, organism-based; summary of the method: as §2
[8] = test system: Streptococcus pyogenes; experiment: Induction of covS mRNA expression in drug-resistant Streptococcus pyogenes D2TY in BHI-YE supplemented medium at 1 ug/ml by Northern blot analysis; format: functional, organism-based; summary of the method: as §1
[9] = test system: Streptococcus pyogenes; experiment: Induction of covS mRNA expression in drug-resistant Streptococcus pyogenes D2TY delta covS mutant at 1 ug/ml by Northern blot analysis; format: functional, organism-based; summary of the method: as §1
[10] = test system: Streptococcus pyogenes; experiment: Induction of covR mRNA expression in drug-resistant Streptococcus pyogenes D2TY delta covS mutant at 1 ug/ml by Northern blot analysis; format: functional, organism-based; summary of the method: as §1
[11] = test system: Streptococcus pyogenes; experiment: Induction of two-component sensor kinase CovS expression in drug-resistant Streptococcus pyogenes D2TY delta covS mutant at 1 ug/ml by Northern blot analysis; format: functional, organism-based; summary of the method: as §1
[12] = test system: Streptococcus pyogenes; experiment: Decrease in slo mRNA expression in drug-resistant Streptococcus pyogenes D2TY isogenic delta covS mutant in BHI-YE supplemented medium at 1 ug/ml by Northern blot analysis; format: functional, organism-based; summary of the method: as §1
[13] = test system: Streptococcus pyogenes; experiment: Decrease in nga mRNA expression in drug-resistant Streptococcus pyogenes D2TY isogenic delta covS mutant in BHI-YE supplemented medium at 1 ug/ml by Northern blot analysis; format: functional, organism-based; summary of the method: as §1
[14] = test system: Streptococcus pyogenes; experiment: Decrease in ska mRNA expression in drug-resistant Streptococcus pyogenes D2TY isogenic delta covS mutant in BHI-YE supplemented medium at 1 ug/ml by Northern blot analysis; format: functional, organism-based; summary of the method: as §1
[15] = test system: Streptococcus pyogenes; experiment: Decrease in Slo protein production in drug-resistant Streptococcus pyogenes D2TY isogenic delta covS mutant in BHI-YE supplemented medium at 1 ug/ml by Western blot analysis; format: functional, organism-based; summary of the method: as §2
[16] = test system: Streptococcus pyogenes; experiment: Decrease in Nga protein production in drug-resistant Streptococcus pyogenes D2TY isogenic delta covS mutant in BHI-YE supplemented medium at 1 ug/ml by Western blot analysis; format: functional, organism-based; summary of the method: as §2
[17] = test system: Streptococcus pyogenes; experiment: Decrease in Ska protein production in drug-resistant Streptococcus pyogenes D2TY isogenic delta covS mutant in BHI-YE supplemented medium at 1 ug/ml by Western blot analysis; format: functional, organism-based; summary of the method: as §2

With `CCC[C@@H]1C[C@@H](C(=O)N[C@@H]([C@H]2O[C@H](SC)[C@H](O)[C@@H](O)[C@H]2O)[C@H](C)Cl)N(C)C1.Cl` [CLINDAMYCIN HYDROCHLORIDE] the MIC [1] was 256 µg/mL, the Activity [2] was “Active” and the Activity [3] was “Active”. The Activity [4] was “Active”, the Activity [5] was “Active” and the Activity [6] was “Active”. For the same molecule, the Activity [7] was “Active”, the Activity [8] was “Active” and the Activity [9] was “inactive”. For the same molecule, the Activity [10] was “inactive”, the Activity [11] was “inactive” and the Activity [12] was “Active”. The Activity [13] was “Active”, the Activity [14] was “Active” and the Activity [15] was “Active”. The Activity [16] was “Active” and the Activity [17] was “Active”.
